Results collected from several papers.
Each line is one published result; the experiments were not run side by side. In brackets after ≈: the same amount, converted by molar mass.

| SMILES | organism | assay | test system | conditions | quantity | result |
| --- | --- | --- | --- | --- | --- | --- |
| OC(Cn1cncn1)(Cn1cncn1)c1ccc(F)cc1F | Candida albicans | microbial growth, broth dilution | 58288 | 48 h | MIC | 8 µM |
| CC[C@H]1OC(=O)[C@H](C)[C@@H](O[C@H]2C[C@@](C)(OC)[C@@H](O)[C@H](C)O2)[C@H](C)[C@@H](O[C@@H]2O[C@H](C)C[C@H](N(C)C)[C@H]2O)[C@](C)(O)C[C@@H](C)/C(=N\OCOCCOC)[C@H](C)[C@@H](O)[C@]1(C)O | Enterococcus faecium | microbial growth | – | clinical isolate | MIC90 | > 128 µg/mL |
| CC1(C)S[C@@H]2[C@H](NC(=O)[C@H](N)c3ccccc3)C(=O)N2[C@H]1C(=O)O | Enterococcus faecium | microbial growth, broth dilution | ATCC19434 | 12 h | MIC | 0.5 µg/mL |
| O=c1[nH]c(CCl)nc2scc(-c3cccc(F)c3)c12 | Trypanosoma brucei | parasite growth, ATP luminescence | – | 24 h | EC50 | 1300 nM |
| CCOC(=O)c1cnc2c([N+](=O)[O-])cc(C(F)(F)F)cc2c1NCCCn1ccnc1 | Trypanosoma brucei | parasite growth, resazurin | – | 72 h | EC50 | 8000 nM |
| C/C(=N\NC(=O)/N=C(\C)c1c(O)c2ccccc2oc1=O)c1c(O)c2ccccc2oc1=O | Penicillium verrucosum | microbial growth, broth dilution | – | 48 h | MIC | 62.5 µg/mL |
| FC(F)(F)c1cc(Nc2ncnc3ccc(-c4cccc(N5CCOCC5)c4)cc23)ccc1Cl | Trypanosoma brucei | parasite growth, SYBR Green | GAMBIENSE | – | GI50 | 250 nM |
| C/C(=N\C(=O)/N=C(\C)c1c(O)c2ccccc2oc1=O)c1c(O)c2ccccc2oc1=O | Penicillium verrucosum | microbial growth, broth dilution | – | 48 h | MIC | 62.5 µg/mL |
| CC1(C)S[C@@H]2[C@H](NC(=O)[C@H](N)c3ccccc3)C(=O)N2[C@H]1C(=O)O | Enterococcus faecium | microbial growth | – | clinical isolate | MIC50 | 128 µg/mL (≈ 366 µM) |
| c1cc(-c2ccc3ncnc(Nc4ncco4)c3c2)cc(N2C[C@H]3C[C@@H]2CO3)c1 | Trypanosoma brucei | parasite growth, SYBR Green | – | 48 h | GI50 | 2100 nM |
| C/C(=N\C(=N)/N=C(\C)c1c(O)c2ccccc2oc1=O)c1c(O)c2ccccc2oc1=O | Penicillium verrucosum | microbial growth, broth dilution | – | 48 h | MIC | 125 µg/mL |
| CN1CCN(c2cccc(-c3ccc4ncnc(Nc5ncco5)c4c3)c2)CC1 | Trypanosoma brucei | parasite growth, SYBR Green | – | 48 h | GI50 | 1700 nM |
| O=c1[nH]c(CCl)nc2scc(-c3ccccc3F)c12 | Trypanosoma brucei | parasite growth, ATP luminescence | – | 48 h | EC50 | 800 nM |
| C[C@@H]1[C@H](O)[C@@H](C)/C=C/C=C/C=C/C=C/C=C/C=C/C=C/[C@H](O[C@@H]2O[C@H](C)[C@@H](O)[C@H](N)[C@@H]2O)C[C@@H]2O[C@](O)(C[C@@H](O)C[C@@H](O)[C@H](O)CC[C@@H](O)C[C@@H](O)CC(=O)O[C@H]1C)C[C@H](O)[C@H]2C(=O)O | Candida albicans | microbial growth, broth dilution | 58288 | 48 h | MIC | < 0.25 µM |
| c1cc(-c2ccc3ncnc(NC4CCOCC4)c3c2)cc(N2CCOCC2)c1 | Trypanosoma brucei | parasite growth, SYBR Green | – | 48 h | GI50 | 3000 nM |
| CCOC(=O)c1cnc2c([N+](=O)[O-])cc(C(F)(F)F)cc2c1NCCCN1CCOCC1 | Trypanosoma brucei | parasite growth, resazurin | – | 72 h | EC50 | > 10000 nM |
| CC(=O)N1CCN(c2ccc(OCC3COC(Cn4ccnc4)(c4ccc(Cl)cc4Cl)O3)cc2)CC1 (stereo not drawn) | Penicillium verrucosum | microbial growth, broth dilution | – | 48 h | MIC | 3.9 µg/mL |
| CC(=O)N1CCN(c2ccc(OCC3COC(Cn4ccnc4)(c4ccc(Cl)cc4Cl)O3)cc2)CC1 (stereo not drawn) | Candida albicans | microbial growth, broth dilution | SP3876 | 48 h | MIC | 8 µM |
| O=c1[nH]c(CCl)nc2scc(-c3ccccc3)c12 | Trypanosoma brucei | parasite growth, ATP luminescence | – | 48 h | EC50 | 1400 nM |
| CN1CCC(Nc2ncnc3ccc(-c4cccc(N5CCOCC5)c4)cc23)CC1 | Trypanosoma brucei | parasite growth, SYBR Green | – | 48 h | GI50 | 4700 nM |
| C/C(=N\c1nc(N)nc(/N=C(\C)c2c(O)c3ccccc3oc2=O)n1)c1c(O)c2ccccc2oc1=O | Penicillium verrucosum | microbial growth, broth dilution | – | 48 h | MIC | 7.81 µg/mL |
| Cn1cc(Nc2ncnc3ccc(-c4cccc(N5CCOCC5)c4)cc23)cn1 | Trypanosoma brucei | parasite growth, SYBR Green | – | 48 h | GI50 | 250 nM |
| O=c1[nH]c(CCl)nc2scc(-c3ccc(F)cc3)c12 | Trypanosoma brucei | parasite growth, ATP luminescence | – | 24 h | EC50 | 1300 nM |
| O=[N+]([O-])c1ccc(Nc2ncnc3ccc(-c4cccc(N5CCOCC5)c4)cc23)cc1C(F)(F)F | Trypanosoma brucei | parasite growth, SYBR Green | GAMBIENSE | – | GI50 | 13 nM |
| C=C[C@]1(C)C[C@@H](OC(=O)CS[C@@H]2C[C@H]3CC[C@@H](C2)N3C)[C@]2(C)[C@H](C)CC[C@]3(CCC(=O)[C@H]32)[C@@H](C)[C@@H]1O | Enterococcus faecium | microbial growth | – | clinical isolate | MIC90 | 128 µg/mL |
| Cc1c2c(nn1C)CSCc1cc(n(C)n1)CSc1cc(c3ccccc3c1)OCCCc1c(C(=O)O)n(C)c3c-2c(Cl)ccc13 | Enterococcus faecium | microbial growth, broth dilution | – | clinical isolate | MIC90 | 25 µM |
| c1cc(-c2ccc3ncnc(Nc4ncco4)c3c2)nc(N2CCOCC2)c1 | Trypanosoma brucei | parasite growth, SYBR Green | – | 48 h | GI50 | 190 nM |
